In ChEMBL document CHEMBL5724801, “EUbOPEN Chemogenomics Library - Multiplex” (2024):
Where “and” joins values, the source holds several entries; their conditions need not be identical. Equal entries are not always repeated.

System: U2OS
Assay: Multiplex assay against U2OS
Assay type: toxicity, cell-based
Settings: human, 12 h, 1 µM, compound concentration 1 uM
Summary of the method: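 Cells were classed with CellPathfinder machine-learning gating, first as Hoechst high-intensity objects or normal cells, then (normal cells) as healthy, pyknosed or fragmented nuclei, and finally (pyknosed cells) as mitotic or apoptotic. Staining of live cells at seeding used Hoechst33342, BioTracker Green Microtubule Cytoskeleton Dye, MitoTracker Red and Annexin V Alexa Fluor 680, with imaging on a CQ1 microscope at 37°C and 5% CO2 after compound addition. Tubulin, mitochondrial-mass and membrane-permeability phenotypes are per cents of healthy-nucleus cells.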

SMILES | Population Apoptotic (%) | Population Fragmented Nuclei (%) | Population Healthy Nuclei (%) | Population Hoechst High Intensity Objects (%) | Population Membrane Permeable-Phenotype (%) | Population Mitochondria Different-Phenotype (%) | Population Mitotic Cells (%) | Population Normal (%) | Population Pyknosed Nuclei (%) | Population Tubulin-Different-Phenotype (%)
O=C1c2c(Br)c(Br)c(Br)c(Br)c2C(=O)N1c1ncc[nH]1 | 34.38% and 22.22% | 2.78% and 4.62% | 88.33% and 79.77% | 0 | 2.52% and 6.52% | 0.94% and 6.52% | 65.62% and 77.78% | 100 | 8.89% and 15.61% | 1.26% and 0.72%
CN(C)Cc1cccc(NC(=C2C(=O)Nc3cc(C(N)=O)ccc32)c2ccccc2)c1 | 37.78% and 38.1% | 1.29% and 3.85% | 87.11% and 82.69% | 0 | 1.78% and 2.33% | 0.59% and 5.43% | 62.22% and 61.9% | 100 | 11.6% and 13.46% | 1.18% and 0%

Same assay, conditions: human, 12 h, 1 µM, compound concentration 1 uM

SMILES | Total Cell Count
O=C1c2c(Br)c(Br)c(Br)c(Br)c2C(=O)N1c1ncc[nH]1 | 360 and 173
CN(C)Cc1cccc(NC(=C2C(=O)Nc3cc(C(N)=O)ccc32)c2ccccc2)c1 | 388 and 156

Same assay, conditions: human, 12 h, 10 µM, compound concentration 10 uM

SMILES | Population Apoptotic (%) | Population Fragmented Nuclei (%) | Population Healthy Nuclei (%) | Population Hoechst High Intensity Objects (%) | Population Membrane Permeable-Phenotype (%) | Population Mitochondria Different-Phenotype (%) | Population Mitotic Cells (%) | Population Normal (%) | Population Pyknosed Nuclei (%) | Population Tubulin-Different-Phenotype (%)
O=C1c2c(Br)c(Br)c(Br)c(Br)c2C(=O)N1c1ncc[nH]1 | 30.95% and 44.44% | 1.83% and 1.43% | 88.58% and 85.71% | 0 | 0.77% and 1.67% | 0% and 5% | 69.05% and 55.56% | 100 | 9.59% and 12.86% | 0.77% and 0.83%
CN(C)Cc1cccc(NC(=C2C(=O)Nc3cc(C(N)=O)ccc32)c2ccccc2)c1 | 35.71% and 43.75% | – | 86.17% and 71.36% | 0 | 3.66% and 11.27% | – | 64.29% and 56.25% | 100 | 10.19% and 8.04% | 6.48% and 4.93%

Same assay, conditions: human, 12 h, 10 µM, compound concentration 10 uM

SMILES | Total Cell Count
CN(C)Cc1cccc(NC(=C2C(=O)Nc3cc(C(N)=O)ccc32)c2ccccc2)c1 | 412 and 199

Same assay, conditions: human, 24 h, 1 µM, compound concentration 1 uM

SMILES | Population Apoptotic (%) | Population Fragmented Nuclei (%) | Population Healthy Nuclei (%) | Population Hoechst High Intensity Objects (%) | Population Membrane Permeable-Phenotype (%) | Population Mitochondria Different-Phenotype (%) | Population Mitotic Cells (%) | Population Normal (%) | Population Pyknosed Nuclei (%) | Population Tubulin-Different-Phenotype (%)
O=C1c2c(Br)c(Br)c(Br)c(Br)c2C(=O)N1c1ncc[nH]1 | 47.37% and 28.12% | 1.69% and 4.85% | 90.27% and 81.06% | 0.21% and 0% | 1.17% and 4.35% | 0.47% and 3.8% | 52.63% and 71.88% | 99.79% and 100% | 8.03% and 14.1% | 1.41% and 1.63%
CN(C)Cc1cccc(NC(=C2C(=O)Nc3cc(C(N)=O)ccc32)c2ccccc2)c1 | 42% and 39.29% | 1.87% and 0.52% | 88.81% and 84.97% | 0% | 1.89% and 4.27% | 0.42% and 6.1% | 58% and 60.71% | 100% | 9.33% and 14.51% | 1.47% and 0.61%

Same assay, conditions: human, 24 h, 1 µM, compound concentration 1 uM

SMILES | Total Cell Count
O=C1c2c(Br)c(Br)c(Br)c(Br)c2C(=O)N1c1ncc[nH]1 | 474 and 227
CN(C)Cc1cccc(NC(=C2C(=O)Nc3cc(C(N)=O)ccc32)c2ccccc2)c1 | 536 and 193

Same assay, conditions: human, 24 h, 10 µM, compound concentration 10 uM

SMILES | Population Apoptotic (%) | Population Fragmented Nuclei (%) | Population Healthy Nuclei (%) | Population Hoechst High Intensity Objects (%) | Population Membrane Permeable-Phenotype (%) | Population Mitochondria Different-Phenotype (%) | Population Mitotic Cells (%) | Population Normal (%) | Population Pyknosed Nuclei (%) | Population Tubulin-Different-Phenotype (%)
O=C1c2c(Br)c(Br)c(Br)c(Br)c2C(=O)N1c1ncc[nH]1 | 43.1% and 37.93% | 1.95% and 1.6% | 88.62% and 82.89% | 0 | 0.73% and 3.87% | 0% and 3.87% | 56.9% and 62.07% | 100 | 9.43% and 15.51% | 0% and 0.65%
CN(C)Cc1cccc(NC(=C2C(=O)Nc3cc(C(N)=O)ccc32)c2ccccc2)c1 | 50.75% and 51.72% | – | 82.77% and 70.62% | 0 | 2.06% and 8.72% | – | 49.25% and 48.28% | 100 | 14.26% and 13.74% | 4.88% and 2.68%

Same assay, conditions: human, 24 h, 10 µM, compound concentration 10 uM

SMILES | Total Cell Count
CN(C)Cc1cccc(NC(=C2C(=O)Nc3cc(C(N)=O)ccc32)c2ccccc2)c1 | 470 and 211

Same assay, conditions: human, 48 h, 1 µM, compound concentration 1 uM

SMILES | Population Apoptotic (%) | Population Fragmented Nuclei (%) | Population Healthy Nuclei (%) | Population Hoechst High Intensity Objects (%) | Population Membrane Permeable-Phenotype (%) | Population Mitochondria Different-Phenotype (%) | Population Mitotic Cells (%) | Population Normal (%) | Population Pyknosed Nuclei (%) | Population Tubulin-Different-Phenotype (%)
O=C1c2c(Br)c(Br)c(Br)c(Br)c2C(=O)N1c1ncc[nH]1 | 46.91% and 35.59% | 2.45% and 2.79% | 88.91% and 82.23% | 0% | 1.56% and 1.23% | 0.24% and 3.09% | 53.09% and 64.41% | 100% | 8.64% and 14.97% | 0.84% and 0.31%
CN(C)Cc1cccc(NC(=C2C(=O)Nc3cc(C(N)=O)ccc32)c2ccccc2)c1 | 48.91% and 34.38% | 3.29% and 3.37% | 86.93% and 86.81% | 0.11% and 0% | 1.34% and 2.47% | 0.37% and 3.53% | 51.09% and 65.62% | 99.89% and 100% | 9.78% and 9.82% | 1.1% and 0.71%

Same assay, conditions: human, 48 h, 1 µM, compound concentration 1 uM

SMILES | Total Cell Count
O=C1c2c(Br)c(Br)c(Br)c(Br)c2C(=O)N1c1ncc[nH]1 | 938 and 394
CN(C)Cc1cccc(NC(=C2C(=O)Nc3cc(C(N)=O)ccc32)c2ccccc2)c1 | 942 and 326

Same assay, conditions: human, 48 h, 10 µM, compound concentration 10 uM

SMILES | Population Apoptotic (%) | Population Fragmented Nuclei (%) | Population Healthy Nuclei (%) | Population Hoechst High Intensity Objects (%) | Population Membrane Permeable-Phenotype (%) | Population Mitochondria Different-Phenotype (%) | Population Mitotic Cells (%) | Population Normal (%) | Population Pyknosed Nuclei (%) | Population Tubulin-Different-Phenotype (%)
O=C1c2c(Br)c(Br)c(Br)c(Br)c2C(=O)N1c1ncc[nH]1 | 50.54% and 55.88% | 4.81% and 1.63% | 86.74% and 87.25% | 0 | 0.31% and 3.37% | 0% and 1.12% | 49.46% and 44.12% | 100 | 8.45% and 11.11% | 0.31% and 1.87%
CN(C)Cc1cccc(NC(=C2C(=O)Nc3cc(C(N)=O)ccc32)c2ccccc2)c1 | 57.52% and 51.28% | – | 81.24% and 71.84% | 0 | 3.41% and 6.53% | 0.33% and 7.54% | 42.48% and 48.72% | 100 | 14.93% and 14.08% | 4.88% and 7.04%

Same assay, conditions: human, 48 h, 10 µM, compound concentration 10 uM

SMILES | Total Cell Count
CN(C)Cc1cccc(NC(=C2C(=O)Nc3cc(C(N)=O)ccc32)c2ccccc2)c1 | 757 and 277
